The record followed here is ChEMBL document CHEMBL3826935, “Synthesis and Pharmacology of (Pyridin-2-yl)methanol Derivatives as Novel and Selective Transient Receptor Potential Vanilloid 3 Antagonists” (J Med Chem, 2016).

Each structure is given as a SMILES string.

Data set [1] addresses Voltage-dependent T-type calcium channel subunit alpha-1H (Homo sapiens) (UniProt O95180). Kind of data set: Binding affinity to Cav3.2 (unknown origin) at 10 uM. In short, it runs like this:
(§1)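 Selectivity screen at 10 µM across CEREP and internal target panels. Readout is percent binding, with 50% as the threshold.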

Data set [2] concerns the target Voltage-gated inwardly rectifying potassium channel KCNH2 (Homo sapiens, UniProt Q12809). Kind of data set: Binding affinity to human ERG at 10 uM. An outline of the steps:
as §1

The nature of data set [3]: Half life in rat at 1 mg/kg, iv. It counts as ADME, organism-based. The conditions noted are these: in vivo. In short, it runs like this: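 Rat pharmacokinetics: iv dose 1 mg/kg; po dose 1 or 2 mg/kg depending on compound. AUC taken over 0–8 h. Unbound parameters calculated using plasma free fraction.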
Data set [4] has as its system Rattus norvegicus. Kind of data set: Antiallodynic activity in po dosed chronic constriction injury Sprague-Dawley rat model of neuropathic pain assessed as attenuation of mechanical allodynia induced by von Frey hair stimulation to the ipsilateral hind paw. It counts as functional, organism-based. In short, it runs like this: (§2)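 Rat neuropathic pain models dosed orally. Mechanical allodynia measured by von Frey stimulation of the injured ipsilateral paw, with a 15 g threshold taken as maximal possible effect and results expressed as %MPE. Vehicle 10% DMSO in PEG; n = 6 per group.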

The subject of data set [5] is Rattus norvegicus. The experiment in a line: Antiallodynic activity in po dosed sciatic nerve ligation Sprague-Dawley rat model of neuropathic pain assessed as attenuation of mechanical allodynia induced by von Frey hair stimulation to the ipsilateral hind paw. The data set is classed as functional, organism-based. In short, it runs like this: as §2
Data set [6] concerns Rattus norvegicus. Kind of data set: Toxicity in chronic constriction injury Sprague-Dawley rat model of neuropathic pain assessed as overt impairments at 10 to 100 mg/kg, po. As to conditions: in vivo. It counts as organism-based.
Data set [7] deals with Rattus norvegicus. Kind of data set: Toxicity in chronic constriction injury Sprague-Dawley rat model of neuropathic pain assessed as behavioral changes at 10 to 100 mg/kg, po. As to conditions: in vivo. It counts as organism-based.
Data set [8] relates to Rattus norvegicus. The experiment in a line: Toxicity in sciatic nerve ligation Sprague-Dawley rat model of neuropathic pain assessed as behavioral changes at 10 to 100 mg/kg, po. The data set is classed as organism-based. As to conditions: in vivo.
Data set [9] relates to Rattus norvegicus. The experiment in a line: Toxicity in Sprague-Dawley rat reserpine model of central pain assessed as overt impairments at 10 to 100 mg/kg, po. It counts as organism-based. The conditions noted are these: in vivo.
In data set [10] the target is T1, Transient receptor potential cation channel subfamily V member 3 (Homo sapiens) (UniProt Q8NET8).
T1 sequence (whole entry): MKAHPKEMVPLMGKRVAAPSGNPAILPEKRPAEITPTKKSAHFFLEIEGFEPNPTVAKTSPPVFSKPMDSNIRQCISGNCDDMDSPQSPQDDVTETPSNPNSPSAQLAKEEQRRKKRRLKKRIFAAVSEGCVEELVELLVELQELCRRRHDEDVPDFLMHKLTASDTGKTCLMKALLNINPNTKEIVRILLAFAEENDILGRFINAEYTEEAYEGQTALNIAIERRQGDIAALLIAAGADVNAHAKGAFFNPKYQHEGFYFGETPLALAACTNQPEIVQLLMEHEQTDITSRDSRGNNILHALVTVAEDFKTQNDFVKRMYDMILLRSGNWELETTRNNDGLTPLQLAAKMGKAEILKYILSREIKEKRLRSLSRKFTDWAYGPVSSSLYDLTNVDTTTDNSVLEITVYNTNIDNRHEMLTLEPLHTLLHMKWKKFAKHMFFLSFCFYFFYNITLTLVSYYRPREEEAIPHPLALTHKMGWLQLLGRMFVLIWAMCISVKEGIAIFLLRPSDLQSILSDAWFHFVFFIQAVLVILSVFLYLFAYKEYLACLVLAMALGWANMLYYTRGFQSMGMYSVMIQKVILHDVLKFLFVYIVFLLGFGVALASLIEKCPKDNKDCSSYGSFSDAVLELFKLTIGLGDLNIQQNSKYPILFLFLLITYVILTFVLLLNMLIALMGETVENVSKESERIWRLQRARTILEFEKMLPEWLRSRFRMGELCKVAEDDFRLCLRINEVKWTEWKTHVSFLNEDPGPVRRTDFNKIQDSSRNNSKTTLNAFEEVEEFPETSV
Kind of data set: (§3) Antagonist activity at human TRPV3 expressed in recombinant HEK293 cells assessed as inhibition of 2-APB induced calcium flux by FLIPR analysis. The data set is classed as cell-based. In short, it runs like this: (§4)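 HEK293 cells stably expressing human TRPV3 (I25V variant), plated the day before in DMEM + 10% FBS at 37 °C, 5% CO2. Calcium 4 dye loaded in Ca/Mg-free HEPES D-PBS pH 7.4 for 1–2 h at room temperature. Compound dilutions added with 3 min baseline, then 2-APB at 60 µM final; Ca2+ flux read 3 min on FLIPR. Kb from at least duplicates, averaged across independent runs.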
For orientation: A change in cytosolic calcium serves as a functional read-out for many receptors and channels.

The target in data set [11] is T2, Transient receptor potential cation channel subfamily V member 3 (Homo sapiens, UniProt Q8NET8).
T2 sequence (Q8NET8 whole entry): T1 sequence (whole entry)
The data set is described as §3. The data set is classed as cell-based. An outline of the steps: as §4

Data set [12] can be described thus: Fraction unbound in human plasma. It counts as ADME, cell-free.
For data set [13], the species on record is Rattus norvegicus. The experiment in a line: Cardiotoxicity in rat assessed as increase in cardiac contractility at plasma concentration of 4.7 ug/ml. The data set is classed as toxicity, organism-based.

Chain of Voltage-gated inwardly rectifying potassium channel KCNH2 (Q12809 whole entry): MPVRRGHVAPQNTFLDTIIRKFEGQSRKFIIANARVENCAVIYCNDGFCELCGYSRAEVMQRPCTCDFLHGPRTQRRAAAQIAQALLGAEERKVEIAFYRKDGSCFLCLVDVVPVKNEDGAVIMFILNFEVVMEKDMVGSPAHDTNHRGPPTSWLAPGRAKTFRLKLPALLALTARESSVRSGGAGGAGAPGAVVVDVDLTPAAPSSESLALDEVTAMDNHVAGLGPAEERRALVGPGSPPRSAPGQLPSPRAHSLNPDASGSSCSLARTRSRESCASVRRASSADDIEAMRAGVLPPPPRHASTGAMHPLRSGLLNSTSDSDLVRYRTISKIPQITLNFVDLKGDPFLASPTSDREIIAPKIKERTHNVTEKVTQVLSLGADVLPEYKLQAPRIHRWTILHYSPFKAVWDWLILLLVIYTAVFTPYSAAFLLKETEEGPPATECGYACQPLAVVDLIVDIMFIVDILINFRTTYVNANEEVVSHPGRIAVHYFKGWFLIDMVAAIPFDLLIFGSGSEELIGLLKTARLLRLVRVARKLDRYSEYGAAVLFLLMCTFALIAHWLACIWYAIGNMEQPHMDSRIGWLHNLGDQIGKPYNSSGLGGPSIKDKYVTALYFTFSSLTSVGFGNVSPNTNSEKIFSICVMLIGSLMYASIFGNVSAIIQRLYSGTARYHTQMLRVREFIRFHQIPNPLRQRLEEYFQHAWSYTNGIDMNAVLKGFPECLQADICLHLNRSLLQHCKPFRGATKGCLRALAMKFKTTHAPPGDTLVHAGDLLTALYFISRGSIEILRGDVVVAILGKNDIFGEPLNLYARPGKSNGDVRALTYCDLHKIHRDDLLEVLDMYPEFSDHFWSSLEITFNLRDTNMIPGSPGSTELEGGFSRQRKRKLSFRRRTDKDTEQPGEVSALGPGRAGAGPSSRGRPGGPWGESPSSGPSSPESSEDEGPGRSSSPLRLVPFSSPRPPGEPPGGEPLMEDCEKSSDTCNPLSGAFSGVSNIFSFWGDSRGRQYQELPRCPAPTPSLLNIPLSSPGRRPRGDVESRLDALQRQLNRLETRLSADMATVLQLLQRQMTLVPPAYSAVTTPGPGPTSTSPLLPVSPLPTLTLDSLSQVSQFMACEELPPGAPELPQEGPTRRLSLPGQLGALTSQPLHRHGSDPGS
Chain of Voltage-dependent T-type calcium channel subunit alpha-1H (Homo sapiens) (O95180 whole entry): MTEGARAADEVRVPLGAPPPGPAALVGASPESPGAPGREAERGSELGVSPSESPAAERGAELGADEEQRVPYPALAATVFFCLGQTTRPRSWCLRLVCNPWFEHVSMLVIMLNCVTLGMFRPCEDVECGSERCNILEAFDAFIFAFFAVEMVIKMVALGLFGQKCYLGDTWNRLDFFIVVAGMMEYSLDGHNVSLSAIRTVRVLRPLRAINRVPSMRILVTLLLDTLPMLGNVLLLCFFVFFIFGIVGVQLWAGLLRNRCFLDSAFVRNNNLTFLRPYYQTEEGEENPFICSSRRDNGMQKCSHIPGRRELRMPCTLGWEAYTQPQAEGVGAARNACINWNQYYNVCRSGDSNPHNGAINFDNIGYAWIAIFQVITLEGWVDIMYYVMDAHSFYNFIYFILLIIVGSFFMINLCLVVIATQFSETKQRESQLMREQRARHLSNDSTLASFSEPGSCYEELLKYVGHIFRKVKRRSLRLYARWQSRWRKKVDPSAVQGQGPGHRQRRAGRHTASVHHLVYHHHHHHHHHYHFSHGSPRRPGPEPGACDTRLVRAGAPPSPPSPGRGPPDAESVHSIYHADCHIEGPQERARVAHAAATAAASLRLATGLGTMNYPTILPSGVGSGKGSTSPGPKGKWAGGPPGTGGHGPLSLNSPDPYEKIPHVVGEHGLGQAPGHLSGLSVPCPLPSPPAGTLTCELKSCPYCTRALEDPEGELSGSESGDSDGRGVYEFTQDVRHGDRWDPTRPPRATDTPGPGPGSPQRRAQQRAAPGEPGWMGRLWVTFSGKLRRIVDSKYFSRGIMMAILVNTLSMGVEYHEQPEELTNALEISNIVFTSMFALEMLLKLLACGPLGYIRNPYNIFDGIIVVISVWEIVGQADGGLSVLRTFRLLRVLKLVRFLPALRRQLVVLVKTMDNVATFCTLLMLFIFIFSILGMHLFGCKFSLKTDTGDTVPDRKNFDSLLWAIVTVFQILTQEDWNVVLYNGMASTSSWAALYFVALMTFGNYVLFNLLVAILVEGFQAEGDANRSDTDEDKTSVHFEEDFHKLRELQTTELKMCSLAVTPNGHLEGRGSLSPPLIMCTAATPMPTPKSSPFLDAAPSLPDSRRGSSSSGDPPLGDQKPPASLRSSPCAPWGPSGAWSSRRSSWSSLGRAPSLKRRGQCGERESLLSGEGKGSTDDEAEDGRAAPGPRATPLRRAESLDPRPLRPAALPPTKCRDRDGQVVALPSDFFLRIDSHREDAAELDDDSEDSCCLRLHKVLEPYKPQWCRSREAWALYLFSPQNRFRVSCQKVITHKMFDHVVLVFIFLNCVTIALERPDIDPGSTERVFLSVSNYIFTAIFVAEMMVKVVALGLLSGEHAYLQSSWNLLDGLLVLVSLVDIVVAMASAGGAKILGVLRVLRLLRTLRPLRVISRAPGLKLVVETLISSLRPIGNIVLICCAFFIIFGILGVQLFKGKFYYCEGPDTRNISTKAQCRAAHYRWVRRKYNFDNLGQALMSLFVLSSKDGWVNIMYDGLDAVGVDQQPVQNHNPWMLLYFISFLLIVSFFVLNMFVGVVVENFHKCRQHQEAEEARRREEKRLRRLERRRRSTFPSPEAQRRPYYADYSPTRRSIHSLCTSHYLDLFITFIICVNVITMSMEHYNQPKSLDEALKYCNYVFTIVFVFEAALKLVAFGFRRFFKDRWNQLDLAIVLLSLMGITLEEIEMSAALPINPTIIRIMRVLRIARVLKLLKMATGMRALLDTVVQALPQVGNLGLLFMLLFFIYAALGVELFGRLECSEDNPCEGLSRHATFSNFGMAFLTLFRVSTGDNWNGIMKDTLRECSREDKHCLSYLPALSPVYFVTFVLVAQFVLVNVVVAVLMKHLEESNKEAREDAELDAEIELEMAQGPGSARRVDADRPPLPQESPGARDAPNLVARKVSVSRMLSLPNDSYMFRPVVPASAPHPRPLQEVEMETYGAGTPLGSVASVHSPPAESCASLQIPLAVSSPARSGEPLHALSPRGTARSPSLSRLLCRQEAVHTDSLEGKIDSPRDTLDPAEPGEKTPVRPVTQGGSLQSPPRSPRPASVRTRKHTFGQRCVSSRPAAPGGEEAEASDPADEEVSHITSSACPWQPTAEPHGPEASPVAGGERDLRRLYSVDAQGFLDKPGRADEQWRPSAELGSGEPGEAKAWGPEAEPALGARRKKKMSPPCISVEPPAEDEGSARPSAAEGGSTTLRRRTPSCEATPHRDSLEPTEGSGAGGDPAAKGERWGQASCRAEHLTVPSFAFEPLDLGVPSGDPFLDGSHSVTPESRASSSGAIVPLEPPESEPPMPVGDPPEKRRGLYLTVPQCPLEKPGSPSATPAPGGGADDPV

By half-life is commonly meant the time in which the quantity being followed falls by half. Low values mean rapid decline, high ones slow decline. As a reminder, the Kb is the equilibrium dissociation constant of an antagonist, usually derived from a functional assay. What is called IC50 is the point on the concentration scale where inhibition reaches its midpoint. As a reminder, the fraction unbound is the share of the substance not bound to proteins or other matrix. Regarding `C[C@]1(O)C[C@](c2cc(C(F)(F)F)ccn2)([C@H](O)c2ccccn2)C1` (mixture of isomers), the Activity in data set [1] is < 50%; in [2], < 50%; in the data set with Rattus norvegicus [4], “Dose-dependent effect”; in the data set on Rattus norvegicus [5] it was “Dose-dependent effect”; in the data set on Rattus norvegicus [6], “Non-toxic”; with Rattus norvegicus [7], “Non-toxic”. In addition, the Activity entry in the data set with Rattus norvegicus [8], in the data set on Rattus norvegicus [9] and in the data set listed under Rattus norvegicus [13] was “Non-toxic” each time. The same molecule showed a half-life in data set [3] of 30 min. Also, the EC50 with Rattus norvegicus [4] and with Rattus norvegicus [5] was 11 µmol in each case. The Kb in [10] worked out at 0.56 µM. Also, in [11], the IC50 was found to be 0.93 µM. Besides, in [12], the fraction unbound worked out at 0.89.
